Experiments:
[1] = test system: MDA-MB-468; assay: Cytotoxicity against human MDA-MB-468 cells assessed as cell growth at 10^-5 M after 48 hrs by SRB assay; assay type: functional; details: MDA-MB-468, 48 h, read-out: Activity
Procedure, shortened: (§1)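 NCI 60-cell-line primary one-dose screen across nine tumour subpanels. Compound added at a single concentration of 10^-5 M and cultures incubated 48 h. Endpoint was sulforhodamine B protein staining read spectrophotometrically, with growth expressed as percent of untreated control cells.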

[2] = test system: BT-549; assay: Cytotoxicity against human BT549 cells assessed as cell growth at 10^-5 M after 48 hrs by SRB assay; assay type: functional; details: BT-549, 48 h, read-out: Activity; procedure, shortened: as §1
[3] = test system: MDA-MB-231; assay: Cytotoxicity against human MDA-MB-231 cells assessed as cell growth at 10^-5 M after 48 hrs by SRB assay; assay type: functional; details: MDA-MB-231, 48 h, read-out: Activity; procedure, shortened: as §1
[4] = test system: MCF7; assay: Cytotoxicity against human MCF7 cells assessed as cell growth at 10^-5 M after 48 hrs by SRB assay; assay type: functional; details: MCF7, 48 h, read-out: Activity; procedure, shortened: as §1
[5] = test system: UO-31; assay: Cytotoxicity against human UO31 cells assessed as cell growth at 10^-5 M after 48 hrs by SRB assay; assay type: functional; details: UO-31, 48 h, read-out: Activity
Procedure, shortened: (§2)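 NCI-60 one-dose screen across nine tumour subpanels. Each agent added once at 10^-5 M, cultures incubated 48 h. Endpoint is sulforhodamine B protein staining read spectrophotometrically. Output is percent growth of treated cells relative to untreated controls.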

[6] = test system: RXF 393; assay: Cytotoxicity against human RXF393 cells assessed as cell growth at 10^-5 M after 48 hrs by SRB assay; assay type: functional; details: RXF 393, 48 h, read-out: Activity; procedure, shortened: as §1
[7] = test system: ACHN; assay: Cytotoxicity against human ACHN cells assessed as cell growth at 10^-5 M after 48 hrs by SRB assay; assay type: functional; details: read-out: Activity; procedure, shortened: as §1
[8] = test system: CAKI-1; assay: Cytotoxicity against human CAKI-1 cells assessed as cell growth at 10^-5 M after 48 hrs by SRB assay; assay type: functional; details: CAKI-1, 48 h, read-out: Activity; procedure, shortened: as §1
[9] = test system: A498; assay: Cytotoxicity against human A498 cells assessed as cell growth at 10^-5 M after 48 hrs by SRB assay; assay type: functional; details: A498, 48 h, read-out: Activity; procedure, shortened: as §1
[10] = test system: OVCAR-5; assay: Cytotoxicity against human OVCAR5 cells assessed as cell growth at 10^-5 M after 48 hrs by SRB assay; assay type: functional; details: OVCAR-5, 48 h, read-out: Activity; procedure, shortened: as §1
[11] = test system: UACC-257; assay: Cytotoxicity against human UACC257 cells assessed as cell growth at 10^-5 M after 48 hrs by SRB assay; assay type: functional; details: UACC-257, 48 h, read-out: Activity; procedure, shortened: as §2
[12] = test system: Malme-3M; assay: Cytotoxicity against human MALME-3M cells assessed as cell growth at 10^-5 M after 48 hrs by SRB assay; assay type: functional; details: read-out: Activity; procedure, shortened: as §1
[13] = test system: U-251; assay: Cytotoxicity against human U251 cells assessed as cell growth at 10^-5 M after 48 hrs by SRB assay; assay type: functional; details: U-251, 48 h, read-out: Activity; procedure, shortened: as §2
[14] = test system: SNB-19; assay: Cytotoxicity against human SNB19 cells assessed as cell growth at 10^-5 M after 48 hrs by SRB assay; assay type: functional; details: SNB-19, 48 h, read-out: Activity; procedure, shortened: as §2
[15] = test system: SF-268; assay: Cytotoxicity against human SF268 cells assessed as cell growth at 10^-5 M after 48 hrs by SRB assay; assay type: functional; details: SF-268, 48 h, read-out: Activity; procedure, shortened: as §1
[16] = test system: SF-295; assay: Cytotoxicity against human SF295 cells assessed as cell growth at 10^-5 M after 48 hrs by SRB assay; assay type: functional; details: SF-295, 48 h, read-out: Activity; procedure, shortened: as §1
[17] = test system: SW-620; assay: Cytotoxicity against human SW620 cells assessed as cell growth at 10^-5 M after 48 hrs by SRB assay; assay type: functional; details: SW-620, 48 h, read-out: Activity; procedure, shortened: as §2
[18] = test system: KM12; assay: Cytotoxicity against human KM12 cells assessed as cell growth at 10^-5 M after 48 hrs by SRB assay; assay type: functional; details: KM12, 48 h, read-out: Activity; procedure, shortened: as §1
[19] = test system: HT-29; assay: Cytotoxicity against human HT-29 cells assessed as cell growth at 10^-5 M after 48 hrs by SRB assay; assay type: functional; details: HT-29, 48 h, read-out: Activity; procedure, shortened: as §1
[20] = test system: HCT-116; assay: Cytotoxicity against human HCT116 cells assessed as cell growth at 10^-5 M after 48 hrs by SRB assay; assay type: functional; details: HCT-116, 48 h, read-out: Activity; procedure, shortened: as §1
[21] = test system: COLO 205; assay: Cytotoxicity against human COLO205 cells assessed as cell growth at 10^-5 M after 48 hrs by SRB assay; assay type: functional; details: COLO 205, 48 h, read-out: Activity; procedure, shortened: as §1
[22] = test system: HCC 2998; assay: Cytotoxicity against human HCC2998 cells assessed as cell growth at 10^-5 M after 48 hrs by SRB assay; assay type: functional; details: HCC 2998, 48 h, read-out: Activity; procedure, shortened: as §1
[23] = test system: HOP-92; assay: Cytotoxicity against human HOP92 cells assessed as cell growth at 10^-5 M after 48 hrs by SRB assay; assay type: functional; details: HOP-92, 48 h, read-out: Activity; procedure, shortened: as §1
[24] = Cytotoxicity against human EKVX cells assessed as cell growth at 10^-5 M after 48 hrs by SRB assay; assay type: functional; details: read-out: Activity; procedure, shortened: as §1
[25] = test system: SR; assay: Cytotoxicity against human SR cells assessed as cell growth at 10^-5 M after 48 hrs by SRB assay; assay type: functional; details: read-out: Activity; procedure, shortened: as §2
[26] = test system: RPMI-8226; assay: Cytotoxicity against human RPMI8226 cells assessed as cell growth at 10^-5 M after 48 hrs by SRB assay; assay type: functional; details: RPMI-8226, 48 h, read-out: Activity; procedure, shortened: as §1
[27] = test system: MOLT-4; assay: Cytotoxicity against human MOLT4 cells assessed as cell growth at 10^-5 M after 48 hrs by SRB assay; assay type: functional; details: MOLT-4, 48 h, read-out: Activity; procedure, shortened: as §1
[28] = test system: CCRF-CEM; assay: Cytotoxicity against human CCRF-CEM cells assessed as cell growth at 10^-5 M after 48 hrs by SRB assay; assay type: functional; details: read-out: Activity; procedure, shortened: as §1
[29] = Induction of nitric oxide release in phosphate buffer at pH 7.4 at 0.1 mM after 6 hrs by Griess method in presence of 0.5 mM of N-acetylcysteine; assay type: physicochemical; details: pH 7.4, 6 h, 100 µM
Procedure, shortened: (§3)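 Compound in DMF diluted to final 10^-4 M in 1:1 50 mM phosphate buffer pH 7.4/MeOH with 5×10^-4 M N-acetylcysteine, 37 °C. Aliquot mixed with Griess reagent, 10 min at room temperature, A546 read. Nitrite quantified against sodium nitrite standards (10–80 nmol/mL); NO expressed as mol/mol. n = 4 reaction mixtures per compound.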

[30] = Induction of nitric oxide release in phosphate buffer at pH 7.4 at 0.1 mM after 5 hrs by Griess method in presence of 0.5 mM of N-acetylcysteine; assay type: physicochemical; details: pH 7.4, 5 h, 100 µM; procedure, shortened: as §3
[31] = Induction of nitric oxide release in phosphate buffer at pH 7.4 at 0.1 mM after 3 hrs by Griess method in presence of 0.5 mM of N-acetylcysteine; assay type: physicochemical; details: pH 7.4, 3 h, 100 µM; procedure, shortened: as §3
[32] = Induction of nitric oxide release in phosphate buffer at pH 7.4 at 0.1 mM after 1 hr by Griess method in presence of 0.5 mM of N-acetylcysteine; assay type: physicochemical; details: pH 7.4, 1 h, 100 µM; procedure, shortened: as §3

| Compound | growth at 10 µM [1] | growth at 10 µM [2] | growth at 10 µM [3] | growth at 10 µM [4] | growth at 10 µM [5] | growth at 10 µM [6] | growth at 10 µM [7] | growth at 10 µM [8] | growth at 10 µM [9] | growth at 10 µM [10] | growth at 10 µM [11] | growth at 10 µM [12] | growth at 10 µM [13] | growth at 10 µM [14] | growth at 10 µM [15] | growth at 10 µM [16] | growth at 10 µM [17] | growth at 10 µM [18] | growth at 10 µM [19] | growth at 10 µM [20] | also measured |
| --- | --- | --- | --- | --- | --- | --- | --- | --- | --- | --- | --- | --- | --- | --- | --- | --- | --- | --- | --- | --- | --- |
| COc1cc(-c2nnc(SC/C(=N/O)c3ccccc3)n2-c2ccccc2)cc(OC)c1OC | 119% | 85.3% | 93.7% | 101% | 69.5% | 105% | 99.3% | 79% | 98.4% | 115% | 102% | 95.3% | 94.1% | 95.2% | 114% | 93.1% | 114% | 108% | 99.5% | 92.7% | growth at 10 µM [21]: 108%; growth at 10 µM [22]: 108%; growth at 10 µM [23]: 81.2%; growth at 10 µM [24]: 97.9%; growth at 10 µM [25]: 74.8%; growth at 10 µM [26]: 73.6%; growth at 10 µM [27]: 81.7%; growth at 10 µM [28]: 88.5%; Activity [29]: 0.15 mol/mol; Activity [30]: 0.16 mol/mol; Activity [31]: 0.12 mol/mol; Activity [32]: 0.07 mol/mol |
| C=CCn1c(SC/C(=N\O)c2ccccc2)nnc1-c1ccc(OC)c(OC)c1 | 105% | 124% | 94.4% | 105% | 77.9% | 117% | 97.8% | 90% | 97.4% | 107% | 102% | 92.5% | 94.2% | 99.5% | 105% | 104% | 104% | 106% | 93.5% | 112% | growth at 10 µM [21]: 106%; growth at 10 µM [22]: 100%; growth at 10 µM [23]: 81.9%; growth at 10 µM [24]: 101%; growth at 10 µM [25]: 109%; growth at 10 µM [26]: 83.7%; growth at 10 µM [27]: 85.3%; growth at 10 µM [28]: 98.3%; Activity [29]: 0.13 mol/mol; Activity [30]: 0.24 mol/mol; Activity [31]: 0.17 mol/mol; Activity [32]: 0.09 mol/mol |
| CCn1c(SC/C(=N/O)c2ccccc2)nnc1-c1ccccc1 | 108% | 115% | 94.6% | 112% | 91.5% | 117% | 105% | 89% | 69.3% | 96.8% | 104% | 98.7% | 102% | 99% | 108% | 109% | 98.7% | 110% | 104% | 101% | growth at 10 µM [21]: 115%; growth at 10 µM [22]: 96.6%; growth at 10 µM [23]: 62.5%; growth at 10 µM [24]: 90.6%; growth at 10 µM [25]: 94.8%; growth at 10 µM [26]: 89.7%; growth at 10 µM [27]: 94.8%; growth at 10 µM [28]: 88.9%; Activity [29]: 0.13 mol/mol; Activity [30]: 0.14 mol/mol; Activity [31]: 0.12 mol/mol; Activity [32]: 0.06 mol/mol |

From ChEMBL document CHEMBL2390929, “New nitric oxide donating 1,2,4-triazole/oxime hybrids: synthesis, investigation of anti-inflammatory, ulceroginic liability and antiproliferative activities” (Bioorg Med Chem, 2013)
